Assay results of several laboratories.
Lines come from different studies, so protocols differ.
Target: Tyrosine-protein kinase Fyn (FYN, Homo sapiens, UniProt P06241)

| SMILES | effect on | method | tested at | remaining binding |
| --- | --- | --- | --- | --- |
| Nc1ncc2c(n1)-c1c([nH]c3ccc(C#CC4CC4)cc13)CCCC2 | binding | competition with immobilised ligand | 1 µM | 100% |
| Cc1cnc(Nc2ccc(C(=O)N3CCC(N4CCCC4)CC3)cc2)nc1-c1cc2ccccc2s1 | binding | competition with immobilised ligand | 1 µM | 78% |
| CN(C)CC#Cc1ccc(OCCCc2sc(N3CCc4cccc(C(=O)Nc5nc6ccccc6s5)c4C3)nc2C(=O)O)c(F)c1 | cell-free assay | competition with immobilised ligand | 1 µM | 96% |
| C[C@@H](c1ccc(-n2cnc3c(N)ncnc32)cc1)N1CCc2nn(C)c(Cc3ccccc3)c2C1=O | binding | competition with immobilised ligand | 0.1 µM | 100% |
| O=C(O)[C@@H]1[C@@H](Cn2nnc3ccccc3c2=O)CC[C@H]1C(=O)c1ccc(OCCC2CCOCC2)cc1 | cell-free assay | competition with immobilised ligand | 1 µM | 76% |
| CNC(=O)[C@@H]1CC[C@@H](n2c(-c3ccc4cnccc4c3)nc3ccc(C(=O)NCc4cccc(C(N)=O)c4)cc32)C1 | binding | competition with immobilised ligand | 1 µM | 100% |
| C[C@H]1CCN(c2nccc(-c3cnn4ncccc34)n2)C1 | binding |  | 1 µM | 100% |
| O=C(NCC1CCOCC1)c1n[nH]cc1NC(=O)c1c(F)cccc1F | binding | competition with immobilised ligand | 1 µM | 100% |
| COc1cnc(Nc2cccc(S(N)(=O)=O)c2)nc1N1CCN(c2ccccc2)CC1 | binding | competition with immobilised ligand | 1 µM | 99% |
| CCOCCn1cc(C(=O)Nc2ccc(-n3nc(-c4cccnc4)cc3C(F)(F)F)cn2)ccc1=O | cell-free assay | competition with immobilised ligand | 1 µM | 53% |
| CN(CCCC(F)(F)F)c1nccc(-c2cnn3ncccc23)n1 | binding |  | 1 µM | 82% |
| O=C(c1ccc(Nc2nccc(-c3cc4ccccc4s3)n2)cc1)N1CCC(N2CCCC2)CC1 | binding | competition with immobilised ligand | 1 µM | 85% |
| COc1ccnn2ncc(-c3ccnc(N(C)C)n3)c12 | binding |  | 1 µM | 100% |
| CC(C)CC(=O)N1CCc2nc(-c3ccc(Br)cc3)nc(N(C)Cc3ccccc3)c2C1 | cell-free assay | competition with immobilised ligand | 0.1 µM | 100% |
| Cc1cnn2ncc(-c3ccnc(N(C)C)n3)c2c1 | binding |  | 1 µM | 98% |
| O=C(NCc1ncc(C(F)(F)F)cc1Cl)c1ccc2c(c1)C1(CCS(=O)(=O)CC1)[C@H](C1CC1)N2S(=O)(=O)c1ccc(F)cc1 | cell-free assay | competition with immobilised ligand | 1 µM | 100% |
| CN(C)c1nccc(-c2cnn3ncccc23)n1 | binding |  | 1 µM | 100% |
| NS(=O)(=O)c1cc(NC(=O)C2(c3ccccc3Cl)CC2)ccc1Oc1cccc(Cl)c1 | cell-free assay | competition with immobilised ligand | 1 µM | 100% |
| O=C(c1ccc(Nc2ncc(Cl)c(-c3ccc(Cl)s3)n2)cc1)N1CCC(N2CCCC2)CC1 | binding | competition with immobilised ligand | 1 µM | 100% |
| CN(c1nccc(-c2cnn3ncccc23)n1)C1CC1 | binding |  | 1 µM | 85% |
